Data from ChEMBL document CHEMBL3627671, “Novel derivatives of nitro-substituted salicylic acids: Synthesis, antimicrobial activity and cytotoxicity” (Bioorg Med Chem, 2015).
Values after ≈ are worked out from the molar mass of the structure shown.

Tests used:
Mycobacterium kansasii [1] = experiment: Antimycobacterial activity against Mycobacterium kansasii 6509/96 after 21 days; assay type: functional; conditions: 6509/96, 504 h
Outline: (§1)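 Šula's semisynthetic medium micromethod at 37 °C, read after 7, 14 and 21 days. The 1.0 McFarland suspension was diluted 10^-4. MIC determined. 6509/96 is a clinical isolate.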

Mycobacterium avium [2] = experiment: Antimycobacterial activity against Mycobacterium avium 330/80 after 14 days; assay type: functional; conditions: 330/80, 336 h
Mycobacterium kansasii [3] = experiment: Antimycobacterial activity against Mycobacterium kansasii 235/80 after 21 days; assay type: functional; conditions: 235/80, 504 h; outline: as §1
Mycobacterium avium [4] = experiment: Antimycobacterial activity against Mycobacterium avium 330/80 after 21 days; assay type: functional; conditions: 330/80, 504 h
Mycobacterium kansasii [5] = experiment: Antimycobacterial activity against Mycobacterium kansasii 235/80 after 14 days; assay type: functional; conditions: 235/80, 336 h; outline: as §1
[6] = system: Mycobacterium tuberculosis; experiment: Antimycobacterial activity against Mycobacterium tuberculosis H37Rv 331/88 after 14 days; assay type: functional; conditions: H37Rv 331/88, 336 h
Mycobacterium kansasii [7] = experiment: Antimycobacterial activity against Mycobacterium kansasii 235/80 after 7 days; assay type: functional; conditions: 235/80, 168 h; outline: as §1
Mycobacterium kansasii [8] = experiment: Antimycobacterial activity against Mycobacterium kansasii 6509/96 after 14 days; assay type: functional; conditions: 6509/96, 336 h; outline: as §1
HepG2 = experiment: Cytotoxicity against human HepG2 cells after 24 hrs […]; assay type: cell-based; conditions: HepG2, 24 h
Mycobacterium kansasii [9] = experiment: Antimycobacterial activity against Mycobacterium kansasii 6509/96 after 7 days; assay type: functional; conditions: 6509/96, 168 h; outline: as §1
[10] = system: Mycobacterium tuberculosis; experiment: Antimycobacterial activity against Mycobacterium tuberculosis H37Rv 331/88 after 21 days; assay type: functional; conditions: H37Rv 331/88, 504 h
[11] = Selectivity index, ratio of CI50 for human HepG2 cells to MIC100 for Mycobacterium tuberculosis H37Rv 331/88

SMILES	MIC (Mycobacterium kansasii [1]) [µM]	MIC (Mycobacterium avium [2]) [µM]	MIC (Mycobacterium kansasii [3]) [µM]	MIC (Mycobacterium avium [4]) [µM]	MIC (Mycobacterium kansasii [5]) [µM]	MIC [6] [µM]	MIC (Mycobacterium kansasii [7]) [µM]	MIC (Mycobacterium kansasii [8]) [µM]	IC50 (HepG2) [µM]	MIC (Mycobacterium kansasii [9]) [µM]	MIC [10] [µM]	Selectivity Index [11]
O=C(Nc1cccc(C(F)(F)F)c1)c1cccc([N+](=O)[O-])c1O	250 (≈ 81.6 µg/mL)	500 (≈ 163 µg/mL)	62.5 (≈ 20.4 µg/mL)	500 (≈ 163 µg/mL)	62.5 (≈ 20.4 µg/mL)	32 (≈ 10.4 µg/mL)	32 (≈ 10.4 µg/mL)	250 (≈ 81.6 µg/mL)	8.9	125 (≈ 40.8 µg/mL)	32 (≈ 10.4 µg/mL)	0.278
O=C(Nc1ccc(C(F)(F)F)cc1)c1cccc([N+](=O)[O-])c1O	125 (≈ 40.8 µg/mL)	250 (≈ 81.6 µg/mL)	125 (≈ 40.8 µg/mL)	250 (≈ 81.6 µg/mL)	125 (≈ 40.8 µg/mL)	32 (≈ 10.4 µg/mL)	62.5 (≈ 20.4 µg/mL)	62.5 (≈ 20.4 µg/mL)	8	62.5 (≈ 20.4 µg/mL)	32 (≈ 10.4 µg/mL)	0.25
